Laboratory results taken from ChEMBL document CHEMBL1275359, “Pro-apoptotic activity of lipidic α-amino acids isolated from Protopalythoa variabilis” (Bioorg Med Chem, 2010).
Activity calls are given as the source filed them.

Experiments:
Assay type in all cases: functional, cell-based
[1] = test system: SF-295; experiment: Cytotoxicity against human SF295 cells at 5 ug/ml after 72 hrs by MTT assay
Summary of the method: (§1)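 Cells kept in log-phase growth in RPMI-1640 with 2 mM glutamine, 10% fetal calf serum, streptomycin and 100 U/ml penicillin at 37 °C, 5% CO₂. Single concentration of 5 µg/ml applied for 72 h. Growth read by MTT, reported as percent growth inhibition relative to untreated cells. Data from three to four experiments.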

[2] = test system: HCT-8; experiment: Cytotoxicity against human HCT8 cells at 5 ug/ml after 72 hrs by MTT assay; summary of the method: as §1
[3] = test system: MDA-MB-435; experiment: Cytotoxicity against human MDA-MB-435 cells at 5 ug/ml after 72 hrs by MTT assay; summary of the method: as §1
[4] = test system: HL-60; experiment: Cytotoxicity against human HL60 cells at 5 ug/ml after 72 hrs by MTT assay; summary of the method: as §1

Measured: Activity

CCCCCCCCCCC(N)C(=O)OC (stereo not drawn)
active: all assays above

CCCCCCCCC(N)C(=O)OC (stereo not drawn)
active: all assays above
